# In ChEMBL document CHEMBL1641463, “Discovery of a series of potent arylthiadiazole H(3) antagonists” (Bioorg Med Chem Lett, 2011):
# Tests used:
# [1] = biological target: Histamine H3 receptor (Homo sapiens, UniProt Q9Y5N1); experiment: Displacement of [3H]-N-alpha-methylhistamine from human recombinant histamine H3 receptor expressed in HEK cells after 30 mins by scintillation counting; format: cell-based, HEK293
# Procedure, shortened: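 P2 membrane pellet from HEK cells expressing recombinant human H3, 3 µg protein per well, in 50 mM Tris–HCl pH 7.4 with 1 nM [3H]N-methylhistamine (82 Ci/mmol). Compound tested at half-log steps across five orders of magnitude. Nonspecific binding defined with 10^-5 M thioperamide. 30 min at 30 °C, then filtration on 0.3% PEI-soaked GF/B filters, three buffer rinses, scintillation counting. Ki from nonlinear least-squares curve fit.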
# [2] = biological target: Cytochrome P450 3A4 (Homo sapiens, UniProt P08684); experiment: Inhibition of CYP3A4; format: ADME
# Procedure, shortened: (§1)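 CYP3A4, 2D6 and 2C9 inhibition tested under both pre-incubation and co-incubation conditions.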
# [3] = biological target: Cytochrome P450 2D6 (Homo sapiens, UniProt P10635); experiment: Inhibition of CYP2D6; format: ADME; procedure, shortened: as §1
# [4] = biological target: Cytochrome P450 2C9 (Homo sapiens, UniProt P11712); experiment: Inhibition of CYP2C9; format: ADME; procedure, shortened: as §1
# [5] = Drug level in mouse brain at 10 mg/kg, po after 4 hrs; format: ADME, organism-based; parameters: dose 10 mg/kg, route oral; settings: read-out: Drug uptake
# Procedure, shortened: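 Mouse brain concentration measured 4 h after a 10 mg/kg oral dose, in ng/g.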
# [6] = biological target: Histamine H3 receptor (Mus musculus) (UniProt P58406); experiment: Displacement of [3H]-N-alpha-methylhistamine from histamine H3 receptor in […] mouse cortex after 4 hrs by scintillation counting
# Procedure, shortened: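 Ex vivo binding in cortex dissected from individual ICR mice, read at 4 h. Cortex homogenized in ice-cold 50 mM Na2HPO4–KH2PO4 pH 6.8 and frozen at −80 °C for at least 12 h; protein measured by BCA. Homogenate incubated 30 min at room temperature with 1 nM [3H]N-methylhistamine and 0.1% BSA; thioperamide defines nonspecific binding. Quadruplicates, filtered on PEI-presoaked GF/B; specific = total − nonspecific.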
# [7] = AUC (0 to 6 hrs) in rat at 10 mg/kg, po; format: ADME, organism-based; parameters: time < 6 hr, dose 10 mg/kg, route oral; settings: plasma
# Procedure, shortened: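 Rat exposure measured after a 10 mg/kg oral dose; AUC taken over 0–6 h, in ng·h/ml.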
# Sequence of Histamine H3 receptor (Q9Y5N1 whole entry): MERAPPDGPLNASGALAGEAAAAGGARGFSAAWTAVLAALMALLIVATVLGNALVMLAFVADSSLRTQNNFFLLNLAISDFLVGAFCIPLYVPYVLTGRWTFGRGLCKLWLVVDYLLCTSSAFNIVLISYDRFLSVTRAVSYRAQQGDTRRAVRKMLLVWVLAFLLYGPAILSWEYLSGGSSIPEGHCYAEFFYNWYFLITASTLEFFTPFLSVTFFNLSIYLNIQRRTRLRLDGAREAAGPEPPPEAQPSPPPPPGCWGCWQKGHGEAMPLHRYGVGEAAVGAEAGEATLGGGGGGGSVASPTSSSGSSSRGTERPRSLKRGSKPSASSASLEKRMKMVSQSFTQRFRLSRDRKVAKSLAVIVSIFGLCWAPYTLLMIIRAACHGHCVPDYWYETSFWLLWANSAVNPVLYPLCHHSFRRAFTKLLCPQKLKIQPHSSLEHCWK
# Sequence of Cytochrome P450 2D6 (P10635 whole entry): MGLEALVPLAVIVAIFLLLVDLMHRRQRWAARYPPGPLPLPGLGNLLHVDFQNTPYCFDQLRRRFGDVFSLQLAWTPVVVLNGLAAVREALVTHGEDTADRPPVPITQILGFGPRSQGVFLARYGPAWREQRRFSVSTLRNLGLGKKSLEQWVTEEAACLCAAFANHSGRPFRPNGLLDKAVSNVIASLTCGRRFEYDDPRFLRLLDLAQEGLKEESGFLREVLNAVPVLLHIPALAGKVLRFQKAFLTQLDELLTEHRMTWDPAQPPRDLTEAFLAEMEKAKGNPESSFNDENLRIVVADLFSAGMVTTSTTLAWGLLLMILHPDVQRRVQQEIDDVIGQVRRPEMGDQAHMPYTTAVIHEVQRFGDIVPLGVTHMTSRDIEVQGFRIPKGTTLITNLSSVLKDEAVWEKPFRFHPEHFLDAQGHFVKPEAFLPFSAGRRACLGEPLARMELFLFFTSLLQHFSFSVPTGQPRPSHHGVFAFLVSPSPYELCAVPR
# Sequence of Cytochrome P450 3A4 (P08684 whole entry): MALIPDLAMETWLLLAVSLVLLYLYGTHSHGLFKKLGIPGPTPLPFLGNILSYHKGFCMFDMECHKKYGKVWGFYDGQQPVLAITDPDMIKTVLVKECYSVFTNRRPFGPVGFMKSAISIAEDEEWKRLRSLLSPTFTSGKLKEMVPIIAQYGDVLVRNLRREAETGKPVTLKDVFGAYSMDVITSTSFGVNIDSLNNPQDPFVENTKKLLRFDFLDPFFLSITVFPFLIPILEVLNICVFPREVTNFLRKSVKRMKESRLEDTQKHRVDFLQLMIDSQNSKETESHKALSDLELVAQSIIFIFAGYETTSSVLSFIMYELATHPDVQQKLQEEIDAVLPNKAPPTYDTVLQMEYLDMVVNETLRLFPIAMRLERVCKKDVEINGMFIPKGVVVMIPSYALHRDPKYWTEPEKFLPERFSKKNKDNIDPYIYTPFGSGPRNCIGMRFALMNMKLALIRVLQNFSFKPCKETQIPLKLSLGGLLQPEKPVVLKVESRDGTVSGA
# Sequence of Cytochrome P450 2C9 (P11712 whole entry): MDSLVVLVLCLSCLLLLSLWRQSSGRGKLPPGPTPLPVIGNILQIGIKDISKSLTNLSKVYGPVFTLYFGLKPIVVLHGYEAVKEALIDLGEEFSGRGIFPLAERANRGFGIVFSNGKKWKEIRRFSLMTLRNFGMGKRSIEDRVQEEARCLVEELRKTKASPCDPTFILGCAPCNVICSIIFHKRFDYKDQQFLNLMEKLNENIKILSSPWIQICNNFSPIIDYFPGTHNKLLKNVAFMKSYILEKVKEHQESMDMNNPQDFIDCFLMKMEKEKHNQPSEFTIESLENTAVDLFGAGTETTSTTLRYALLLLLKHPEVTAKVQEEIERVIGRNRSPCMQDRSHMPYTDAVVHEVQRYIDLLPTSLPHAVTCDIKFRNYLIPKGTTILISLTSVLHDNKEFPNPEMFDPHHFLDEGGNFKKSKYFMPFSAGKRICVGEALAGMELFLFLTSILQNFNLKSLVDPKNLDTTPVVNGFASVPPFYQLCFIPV
# Sequence of Histamine H3 receptor (Mus musculus) (P58406 whole entry): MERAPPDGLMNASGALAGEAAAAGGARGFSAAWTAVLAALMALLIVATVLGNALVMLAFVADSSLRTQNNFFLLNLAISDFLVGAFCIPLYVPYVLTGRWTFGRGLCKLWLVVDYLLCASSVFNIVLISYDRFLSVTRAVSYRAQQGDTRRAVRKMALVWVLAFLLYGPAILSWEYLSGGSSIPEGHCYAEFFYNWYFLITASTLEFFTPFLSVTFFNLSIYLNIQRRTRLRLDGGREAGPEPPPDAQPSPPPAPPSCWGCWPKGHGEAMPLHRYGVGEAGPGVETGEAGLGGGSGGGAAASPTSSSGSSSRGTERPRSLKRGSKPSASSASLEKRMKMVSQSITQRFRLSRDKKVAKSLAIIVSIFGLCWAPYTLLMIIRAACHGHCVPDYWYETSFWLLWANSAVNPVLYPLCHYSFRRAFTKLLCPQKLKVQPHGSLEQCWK
SMILES,Ki [1] [nM],further results
Fc1ccc(-c2nnc(N3CCC(N4CCCCC4)CC3)s2)cc1,39,–
CC(=O)c1cccc(-c2nnc(N3CCC(N4CCCCC4)CC3)s2)c1,4,–
COc1ccc(-c2nnc(N3CCC(N4CCCCC4)CC3)s2)cc1,40.1,–
CC(=O)c1ccccc1-c1nnc(N2CCC(N3CCCCC3)CC2)s1,8.4,–
Cc1ccccc1-c1nnc(N2CCC(N3CCCCC3)CC2)s1,36,–
N#Cc1ccc(-c2nnc(N3CCC(N4CCCCC4)CC3)s2)cc1,36.4,–
COc1cc(C#N)cc(-c2nnc(N3CCC(N4CCCCC4)CC3)s2)c1,12,–
N#Cc1cc(C#N)cc(-c2nnc(N3CCC(N4CCCCC4)CC3)s2)c1,23,–
COc1ccc(-c2nnc(N3CCC(N4CCCC4)CC3)s2)cc1,601,–
c1ccc(-c2nnc(N3CCC(N4CCCCC4)CC3)s2)nc1,30,–
N#Cc1cccc(-c2nnc(N3CCC(N4CCCCC4)CC3)s2)c1,42.6,–
COc1cc(OC)cc(-c2nnc(N3CCC(N4CCCCC4)CC3)s2)c1,15,–
Fc1cc(F)cc(-c2nnc(N3CCC(N4CCCCC4)CC3)s2)c1,50,–
c1ccc(-c2nnc(N3CCC(N4CCCCC4)CC3)s2)cc1,80.1,–
COc1cccc(-c2nnc(N3CCC(N4CCCCC4)CC3)s2)c1,31.9,–
c1n[nH]cc1-c1nnc(N2CCC(N3CCCCC3)CC2)s1,192,–
Cc1cccc(-c2nnc(N3CCC(N4CCCCC4)CC3)s2)n1,6.1,–
Fc1ccccc1-c1nnc(N2CCC(N3CCCCC3)CC2)s1,36,–

SMILES,Ki [1] [nM],further results
O=C(Nc1nnc(N2CCC(N3CCCCC3)CC2)s1)NC1CCCC1,48.6,INH [2]: > 20 µM; INH [3]: > 20 µM; INH [4]: > 20 µM
COc1cccc(-c2nnc(N3CCC(N4CCCCC4)CC3)s2)n1,3.5,INH [2]: > 20 µM; concentration at 4 h [5]: 1530 ng/g; Activity [6]: 74%; INH [3]: > 20 µM; INH [4]: > 20 µM
COc1cc(F)cc(-c2nnc(N3CCC(N4CCCCC4)CC3)s2)c1,16,–
Clc1cccc(-c2nnc(N3CCC(N4CCCCC4)CC3)s2)c1,49,–
Clc1ccc(-c2nnc(N3CCC(N4CCCCC4)CC3)s2)cc1,161,–
CCN1CCN(c2nnc(-c3ccc(OC)cc3)s2)CC1,162,–
Clc1cc(Cl)cc(-c2nnc(N3CCC(N4CCCCC4)CC3)s2)c1,72,–
COc1ccc(-c2nnc(N3CCN(C4CCCC4)CC3)s2)cc1,182,–
Cc1ccc(-c2nnc(N3CCC(N4CCCCC4)CC3)s2)cc1,163,–
COc1ncc(-c2nnc(N3CCC(N4CCCCC4)CC3)s2)s1,28,–
Clc1ccccc1-c1nnc(N2CCC(N3CCCCC3)CC2)s1,69,–
COc1ccccc1-c1nnc(N2CCC(N3CCCCC3)CC2)s1,40,–
c1cnc(-c2nnc(N3CCC(N4CCCCC4)CC3)s2)nc1,103,–
Fc1cccc(-c2nnc(N3CCC(N4CCCCC4)CC3)s2)c1,62,–
CC(=O)c1ccc(-c2nnc(N3CCC(N4CCCCC4)CC3)s2)cc1,65,–
Cc1cccc(-c2nnc(N3CCC(N4CCCCC4)CC3)s2)c1,60,–
COc1cc(Cl)cc(-c2nnc(N3CCC(N4CCCCC4)CC3)s2)c1,12,INH [2]: > 20 µM; concentration at 4 h [5]: 9030 ng/g; Activity [6]: 90%; AUC(0-t) at 6 h [7]: 379 ng·h/mL; INH [3]: > 20 µM; INH [4]: > 20 µM
COc1ccc(-c2nnc(N3CCN4CCCC4C3)s2)cc1 (stereo not given),653,–
